The source of these data is ChEMBL document CHEMBL1649255, “Impact of novel human immunodeficiency virus type 1 reverse transcriptase mutations P119S and T165A on 4'-ethynylthymidine analog resistance profile” (Antimicrob Agents Chemother, 2009).

For data set [1], the target named is Human immunodeficiency virus type 1 reverse transcriptase (Human immunodeficiency virus 1, UniProt Q72547). As to the kind of experiment: Inhibition of wild-type HIV1 Reverse transcriptase. The method, boiled down: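 Same steady-state dTTP incorporation reaction: 250 nM DNA 23-mer/RNA 36-mer primer/template, 2.5 nM RT, Tris-HCl pH 8.0/NaCl/MgCl2/DTT/BSA buffer, 37°C. The analog triphosphate inhibitor was added at various concentrations. Apparent dTTP Km was measured at each inhibitor level to derive Ki, and Ki/Km(dTTP) was used as an inhibition-efficiency index.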

Data set [2] deals with Human immunodeficiency virus type 1 reverse transcriptase (Human immunodeficiency virus 1), Q72547 [P119S,T165A,M184V]. Nature of the data set: Ratio of Ki to Km for HIV1 Reverse transcriptase P119S/T165A/M184V mutant. The method, boiled down:
(§1)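 Steady-state inhibition of dTTP incorporation used 2.5 nM wild-type or mutant RT and 250 nM DNA/RNA 23-mer/36-mer primer/template. Apparent dTTP Km was measured across varied 4′-Ed4TTP or d4TTP to give Ki. Ki/Km(dTTP) served as the inhibition index.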

Data set [3] has as its system Human immunodeficiency virus type 1 reverse transcriptase (Human immunodeficiency virus 1), Q72547 [T165A,M184V]. As to the kind of experiment: Ratio of Ki to Km for HIV1 Reverse transcriptase T165A/M184V mutant. The essentials: as §1
The test system of data set [4] is Human immunodeficiency virus type 1 reverse transcriptase (Human immunodeficiency virus 1), Q72547 [M184V]. As to the kind of experiment: Ratio of Ki to Km for HIV1 Reverse transcriptase M184V mutant. The essentials:
as §1

The target of data set [5] is Human immunodeficiency virus type 1 reverse transcriptase (Human immunodeficiency virus 1) (UniProt Q72547). As to the kind of experiment: Ratio of Ki to Km for wild-type HIV1 Reverse transcriptase. The method, boiled down:
as §1

The target of data set [6] is Human immunodeficiency virus type 1 reverse transcriptase (Human immunodeficiency virus 1, UniProt Q72547, T165A). As to the kind of experiment: Inhibition of HIV1 Reverse transcriptase T165A mutant. The essentials:
as §1

The target of data set [7] is Human immunodeficiency virus type 1 reverse transcriptase (Human immunodeficiency virus 1, UniProt Q72547, M184V). As to the kind of experiment: Inhibition of HIV1 Reverse transcriptase M184V mutant. The method, boiled down: as §1
Data set [8] addresses Human immunodeficiency virus type 1 reverse transcriptase (Human immunodeficiency virus 1, UniProt Q72547, P119S/T165A). As to the kind of experiment: Inhibition of HIV1 Reverse transcriptase P119S/T165A mutant. The method, boiled down: as §1
The target of data set [9] is Human immunodeficiency virus type 1 reverse transcriptase (Human immunodeficiency virus 1, UniProt Q72547, P119S). Nature of the data set: Inhibition of HIV1 Reverse transcriptase P119S mutant. The essentials: as §1
In data set [10] the target is Human immunodeficiency virus type 1 reverse transcriptase (Human immunodeficiency virus 1, UniProt Q72547, M184V/T165A). As to the kind of experiment: Inhibition of HIV1 Reverse transcriptase T165A/M184V mutant. The method, boiled down:
as §1

Data set [11] deals with Human immunodeficiency virus type 1 reverse transcriptase (Human immunodeficiency virus 1, UniProt Q72547, M184V/P119S/T165A). Nature of the data set: Inhibition of HIV1 Reverse transcriptase P119S/T165A/M184V mutant. The essentials: as §1
Data set [12] deals with Human immunodeficiency virus type 1 reverse transcriptase (Human immunodeficiency virus 1), Q72547 [P119S,M184V]. As to the kind of experiment: Ratio of Ki to Km for HIV1 Reverse transcriptase P119S/M184V mutant. The method, boiled down:
as §1

Data set [13] has as its target Human immunodeficiency virus type 1 reverse transcriptase (Human immunodeficiency virus 1, UniProt Q72547, M184V/P119S). Nature of the data set: Inhibition of HIV1 Reverse transcriptase P119S/M184V mutant. The method, boiled down: as §1
Data set [14] deals with Human immunodeficiency virus type 1 reverse transcriptase (Human immunodeficiency virus 1), Q72547 [P119S]. Nature of the data set: Ratio of Ki to Km for HIV1 Reverse transcriptase P119S mutant. The essentials: as §1
Data set [15] relates to Human immunodeficiency virus type 1 reverse transcriptase (Human immunodeficiency virus 1), Q72547 [T165A]. As to the kind of experiment: Ratio of Ki to Km for HIV1 Reverse transcriptase T165A mutant. The essentials:
as §1

In data set [16] the test system is Human immunodeficiency virus type 1 reverse transcriptase (Human immunodeficiency virus 1), Q72547 [P119S,T165A]. As to the kind of experiment: Ratio of Ki to Km for HIV1 Reverse transcriptase P119S/T165A mutant. The essentials:
as §1

Data set [17] has as its system Cc1cn([C@H]2C[C@H](O)[C@@H](COP(=O)(O)OP(=O)(O)OP(=O)(O)O)O2)c(=O)[nH]c1=O. As to the kind of experiment: Ratio of Kcat to Km for HIV1 Reverse transcriptase M184V mutant. The conditions noted are these: Human immunodeficiency virus 1.
Data set [18] shares this test system. As to the kind of experiment: Activity of HIV1 Reverse transcriptase M184V mutant. The settings on record: Human immunodeficiency virus 1.
The test system is the same in data set [19]. As to the kind of experiment: Activity of HIV1 Reverse transcriptase T165A/M184V mutant. The settings on record: Human immunodeficiency virus 1.
For data set [20] the test system is unchanged. As to the kind of experiment: Ratio of Kcat to Km for HIV1 Reverse transcriptase T165A/M184V mutant. The conditions noted are these: Human immunodeficiency virus 1.
The subject of data set [21] is Human immunodeficiency virus 1. As to the kind of experiment: Antiviral activity against HIV1 pNL4-3 harboring Reverse transcriptase P119S/M184V mutant gene infected in TZM-bl cells after 72 hrs by luciferase assay. The settings on record: Human immunodeficiency virus 1, pNL4-3, TZM-bl. The data set is classed as functional, organism-based. The essentials: (§2)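 TZM-bl cells (LTR-driven luciferase reporter) at 5 × 10^4 per well in RPMI 1640 with 10% dialyzed FBS. They were preincubated 16 h at 37°C with a range of 4′-Ed4T, d4T, 3TC or AZT, then infected with NL4-3-derived clones at MOI 0.01. After 72 h, lysates were read for luciferase, with uninfected background subtracted. EC50 is from % of no-drug signal, reported as mean ± SD of three experiments.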

Data set [22] concerns Human immunodeficiency virus 1. As to the kind of experiment: Antiviral activity against HIV1 pNL4-3 harboring Reverse transcriptase T165A mutant gene infected in TZM-bl cells after 72 hrs by luciferase assay. The data set is classed as functional, organism-based. The settings on record: Human immunodeficiency virus 1, pNL4-3, TZM-bl. The essentials:
as §2

The subject of data set [23] is Human immunodeficiency virus 1. Nature of the data set: Antiviral activity against HIV1 pNL4-3 harboring Reverse transcriptase T165A/M184V mutant gene infected in TZM-bl cells after 72 hrs by luciferase assay. It counts as functional, organism-based. The settings on record: Human immunodeficiency virus 1, pNL4-3, TZM-bl. The method, boiled down:
as §2

Data set [24] has as its system Human immunodeficiency virus 1. As to the kind of experiment: Antiviral activity against HIV1 pNL4-3 harboring chimeric pTKD infected in TZM-bl cells after 72 hrs by luciferase assay. The data set is classed as functional, organism-based. The conditions noted are these: Human immunodeficiency virus 1, pNL4-3, TZM-bl. The method, boiled down: as §2
Data set [25] concerns Human immunodeficiency virus 1. As to the kind of experiment: Antiviral activity against HIV1 pNL4-3 harboring Reverse transcriptase P119S/T165A mutant gene infected in TZM-bl cells after 72 hrs by luciferase assay. The conditions noted are these: Human immunodeficiency virus 1, pNL4-3, TZM-bl. The data set is classed as functional, organism-based. The method, boiled down: as §2

Data set [26] deals with Human immunodeficiency virus 1. As to the kind of experiment: Antiviral activity against HIV1 pNL4-3 harboring Reverse transcriptase M184V mutant gene infected in TZM-bl cells after 72 hrs by luciferase assay. The data set is classed as functional, organism-based. The conditions noted are these: Human immunodeficiency virus 1, pNL4-3, TZM-bl. The essentials:
as §2

The test system of data set [27] is Human immunodeficiency virus 1. As to the kind of experiment: Antiviral activity against HIV1 pNL4-3 harboring Reverse transcriptase P119S mutant gene infected in TZM-bl cells after 72 hrs by luciferase assay. It counts as functional, organism-based. The conditions noted are these: Human immunodeficiency virus 1, pNL4-3, TZM-bl. The method, boiled down: as §2

For data set [28], the system named is Human immunodeficiency virus 1. Nature of the data set: Antiviral activity against wild-type HIV1 pNL4-3 infected in TZM-bl cells by luciferase assay. The data set is classed as functional, organism-based. The settings on record: Human immunodeficiency virus 1, pNL4-3, TZM-bl. The method, boiled down: as §2
Data set [29] deals with Human immunodeficiency virus 1. Nature of the data set: Antiviral activity against HIV1 pNL4-3 harboring Reverse transcriptase P119S/T165A/M184V mutant gene infected in TZM-bl cells after 72 hrs by luciferase assay. The data set is classed as functional, organism-based. The settings on record: Human immunodeficiency virus 1, pNL4-3, TZM-bl. The essentials:
as §2

Data set [30] deals with Cc1cn([C@H]2C[C@H](O)[C@@H](COP(=O)(O)OP(=O)(O)OP(=O)(O)O)O2)c(=O)[nH]c1=O. Nature of the data set: Ratio of Kcat to Km for HIV1 Reverse transcriptase P119S/T165A mutant. The settings on record: Human immunodeficiency virus 1.
For data set [31] the test system is unchanged. As to the kind of experiment: Activity of HIV1 Reverse transcriptase P119S/T165A mutant. The settings on record: Human immunodeficiency virus 1.
The test system is the same in data set [32]. As to the kind of experiment: Activity of HIV1 Reverse transcriptase P119S/T165A/M184V mutant. The settings on record: Human immunodeficiency virus 1.
For data set [33] the test system is unchanged. As to the kind of experiment: Ratio of Kcat to Km for HIV1 Reverse transcriptase P119S/T165A/M184V mutant. The settings on record: Human immunodeficiency virus 1.

For orientation: Ki means a dissociation constant, usually derived from enzyme kinetics or from competition with a known ligand. Higher therefore signals lower affinity. Consider `Cc1cn([C@H]2C=C[C@@H](COP(=O)(O)OP(=O)(O)OP(=O)(O)O)O2)c(=O)[nH]c1=O` [STAVUDINE TRIPHOSPHATE], for which the Ki in [1] was 630 nM; in [6] it was 210 nM; in data set [7], 790 nM; in [8] it was 370 nM; in data set [9] it was 640 nM; in data set [10], 300 nM. Further, the figures for the Ki in data set [11] and in [13] were 1050 nM and 480 nM, respectively. For the same compound, the Ki/Km in [2] is 7; in [3] it was 2.7; in data set [4], 6.6; in data set [5], 5.3; in data set [12] it was 2.7; in [14], 2.1. Further, the Ki/Km in [15] was found to be 2.1; in [16], 5.3.
Consider “Human immunodeficiency virus type 1 reverse transcriptase (Human immunodeficiency virus 1) (from UniProt Q72547) M184V”, for which, in data set [17], the kcat/Km (10'-2/microM/s) worked out at 2.6. In data set [18], the kcat is 3.1 ×10⁻⁴ /s.
In the case of “Human immunodeficiency virus type 1 reverse transcriptase (Human immunodeficiency virus 1) (from UniProt Q72547) T165A,M184V”, the kcat in [19] stood at 1.4 ×10⁻⁵ /s. The kcat/Km (10'-2/microM/s) in data set [20] worked out at 1.3.
In general, EC50 refers to the concentration needed to bring the measured effect to its halfway point. Read a high EC50 as lower potency in that assay. Take `Cc1cn([C@H]2C=C[C@@H](CO)O2)c(=O)[nH]c1=O` [STAVUDINE]: the EC50 stood at 1550 nM in data set [21]; 1460 nM in data set [22]; 1500 nM in data set [23]; 1000 nM in data set [24]; 2480 nM in data set [25]; 1400 nM in data set [26]. The EC50 in [27] was 1440 nM; in [28] it was 1250 nM; in data set [29], 1280 nM.
One may read the Km as the substrate concentration at which the rate is half of its maximum. Turning to “Human immunodeficiency virus type 1 reverse transcriptase (Human immunodeficiency virus 1) (from UniProt Q72547) P119S,T165A”, the kcat/Km (10'-2/microM/s) in data set [30] worked out at 5.1. In data set [31], the Km turned out to be 0.07 µM and the kcat amounted to 3.6 ×10⁻⁴ /s.
Regarding `C=C[C@@]1(COP(=O)(O)OP(=O)(O)OP(=O)(O)O)C=C[C@H](n2cc(C)c(=O)[nH]c2=O)O1`, the inhibition constant (Ki) in data set [1] stood at 54 nM; in [6], 80 nM; in [7], 210 nM; in data set [8], 24 nM; in data set [9], 110 nM; in [10] it was 660 nM. Besides, the values for the Ki in [11] and in data set [13] were 730 nM and 640 nM, respectively. Also, the Ki/Km in [2] was 4.9; in data set [3], 6; in data set [4], 1.7; in [5], 0.45; in [12] it was 3.6; in [14] it was 0.85. Besides, the results for the Ki/Km in data set [15] and in [16] were 0.8 and 0.34, respectively.
On to “Human immunodeficiency virus type 1 reverse transcriptase (Human immunodeficiency virus 1) (from UniProt Q72547) P119S,T165A,M184V”, for which, in data set [32], the Km stood at 0.15 µM and the kcat was determined as 9 ×10⁻⁵ /s. In [33], the kcat/Km (10'-3/microM/s) amounted to 6.
